Like-named read-outs stand apart in the source and are kept apart here. Values belong to the compound of their own block, whether it stands above or below them.
Assays:
[1] = in vitro; settings: human
[2] = tested on: T. brucei bloodstream form (BSF) parasites; assay: T. brucei growth inhibition; format: cell-based, Trypanosoma brucei brucei Lister 427; settings: Trypanosoma brucei, read-out: T. brucei EC50
[3] = in vitro; settings: human; remark: listed apart in the source
[4] = tested on: AT-rich DNA dodecamer duplex; settings: DSC, shift on inhibitor binding; cited from earlier work
[5] = tested on: T. brucei brucei Lister 427; assay: T. brucei brucei Lister 427 mouse model of infection; format: in vivo, BALB/C mice; settings: treated mice, i.p. for 4 days (8 at 3 and 10 mg/kg)
[6] = treatment of the second or neurological phase of HAT; no reference given; cited from earlier work
[7] = tested on: T. brucei k-DNA and nuclear DNA replication; assay: Visualization of DNA replication; format: cell-based, Trypanosoma brucei; settings: EdU click chemistry, 72 h treatment
How it was run: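 Bloodstream-form trypanosomes, after 72 h exposure to test compound (DMSO vehicle as control), were pulsed 16 h with EdU, washed in PBS, fixed in cold 100% ethanol and dried. EdU was detected by Cu(I)-catalysed click labelling with Alexa Fluor 488 azide ([…]), and the cells were counterstained with 10 μg/ml DAPI. Nuclear and k-DNA signals were assessed by fluorescence microscopy.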

[8] = target: T1, human FPPS (Homo sapiens, UniProt P14324); assay: Human FPPS inhibition; format: biochemical; settings: read-out: IC50 against human FPPS
T1 sequence (P14324 1-419): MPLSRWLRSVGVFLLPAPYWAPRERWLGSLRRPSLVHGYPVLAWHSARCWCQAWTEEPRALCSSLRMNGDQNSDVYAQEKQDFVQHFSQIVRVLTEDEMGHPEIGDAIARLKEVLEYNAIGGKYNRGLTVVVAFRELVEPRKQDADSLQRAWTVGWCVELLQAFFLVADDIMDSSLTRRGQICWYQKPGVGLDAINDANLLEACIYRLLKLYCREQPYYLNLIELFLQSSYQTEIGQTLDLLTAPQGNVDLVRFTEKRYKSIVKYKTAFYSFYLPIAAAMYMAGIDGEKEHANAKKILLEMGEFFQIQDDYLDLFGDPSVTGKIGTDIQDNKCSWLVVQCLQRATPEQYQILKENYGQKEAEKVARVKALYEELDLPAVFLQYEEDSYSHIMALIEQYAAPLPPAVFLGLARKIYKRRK

[9] = target: T. brucei farnesyl diphosphate synthase (TbFPPS) (Trypanosoma brucei, UniProt Q57WF1); assay: TbFPPS inhibition, coupled colorimetric assay; format: biochemical; settings: read-out: TbFPPS IC50; duplicate ± SD; highest inhibitor concentration 316 μM

SMILES: N=C(N)c1ccc(OCCCCCOc2ccc(C(=N)N)cc2)cc1 [compound 2, pentamidine]
CC50 at 72 h [1]: < 400 nM
EC50 ([2]; 72 h): 5.5 nM
EC50 [2]: 5 nM
CC50 at 72 h [3]: < 400 nM
ΔTm [4]: 2.7 °C
parasitemia [5]: no parasitemia observed

SMILES: Nc1nc(N)nc(Nc2ccc([As]3SCC(CO)S3)cc2)n1 (stereo not shown) [compound 3, melarsoprol]
lethal in patients [6]: 5-10%

SMILES: CC[n+]1c(-c2ccccc2)c2cc(N)ccc2c2ccc(N)cc21 [ethidium bromide]
k-DNA replication in T. brucei [7]: completely blocked

IC50 [8]: ~50000 nM
IC50 [9]: ~50000 nM
SMILES: N=C(N)c1ccc(-c2ccc(-c3ccc(C(=N)N)cc3)o2)cc1 [compound 6]

— PMC4539249 (ACS infectious diseases, 2015)
